From ChEMBL document CHEMBL1138520, “Molecular and conformational determinants of pituitary adenylate cyclase-activating polypeptide (PACAP) for activation of the PAC1 receptor” (J Med Chem, 2009) come the findings set out here.

For test [1], the target named is T1, Pituitary adenylate cyclase-activating polypeptide type I receptor (Homo sapiens, UniProt P41586). The test can be described thus: Agonist activity at human recombinant PAC1 receptor expressed in CHO cells assessed as PACAP38-induced calcium mobilization at 1 uM by FLIPR assay relative to PACAP38. The test is classed as functional, cell-based. In general terms: Calcium assays in cells follow changes in intracellular calcium, usually with a dye or a luminescent sensor.
Target sequence in this assay (P41586 21-468 limits assumed): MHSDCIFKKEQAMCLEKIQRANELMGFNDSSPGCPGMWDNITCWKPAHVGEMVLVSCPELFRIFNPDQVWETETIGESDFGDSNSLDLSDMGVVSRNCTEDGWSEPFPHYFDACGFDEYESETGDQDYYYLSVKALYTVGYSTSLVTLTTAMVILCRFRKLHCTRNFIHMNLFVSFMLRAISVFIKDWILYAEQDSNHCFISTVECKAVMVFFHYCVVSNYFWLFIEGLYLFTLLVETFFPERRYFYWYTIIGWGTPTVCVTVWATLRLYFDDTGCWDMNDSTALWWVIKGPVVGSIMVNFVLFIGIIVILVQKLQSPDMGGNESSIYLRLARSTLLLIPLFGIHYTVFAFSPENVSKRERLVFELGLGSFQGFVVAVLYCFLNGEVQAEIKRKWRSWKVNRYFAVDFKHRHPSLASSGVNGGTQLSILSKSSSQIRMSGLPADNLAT

The target of test [2] is T1, Pituitary adenylate cyclase-activating polypeptide type I receptor. The test can be described thus: Displacement of [125I]Ac-PACAP27 from human recombinant PAC1 receptor expressed in CHO cells by gamma- counter. The test is classed as cell-based. In general terms: In a radioligand displacement assay an active substance lowers the binding of a labelled ligand.
Target sequence in this assay (P41586 whole entry): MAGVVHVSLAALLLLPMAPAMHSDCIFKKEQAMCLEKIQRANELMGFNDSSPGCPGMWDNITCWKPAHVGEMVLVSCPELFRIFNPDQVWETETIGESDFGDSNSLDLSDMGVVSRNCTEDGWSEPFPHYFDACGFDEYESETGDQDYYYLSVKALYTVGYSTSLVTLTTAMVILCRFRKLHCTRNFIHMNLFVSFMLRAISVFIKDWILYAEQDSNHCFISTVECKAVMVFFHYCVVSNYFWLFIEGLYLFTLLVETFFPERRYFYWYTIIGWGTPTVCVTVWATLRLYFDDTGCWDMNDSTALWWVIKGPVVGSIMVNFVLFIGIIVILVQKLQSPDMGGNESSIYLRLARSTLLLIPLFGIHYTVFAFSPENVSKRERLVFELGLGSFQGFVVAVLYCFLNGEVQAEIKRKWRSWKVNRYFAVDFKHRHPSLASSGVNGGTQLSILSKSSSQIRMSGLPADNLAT
Test [3] has the same target. Nature of the test: Agonist activity at human recombinant PAC1 receptor expressed in CHO cells assessed as PACAP38-induced calcium mobilization at 1 uM by FLIPR assay. The test is classed as functional, cell-based.
Target sequence in this assay (P41586 whole entry): as above
For test [4] the target is unchanged. The test can be described thus: Agonist activity at human recombinant PAC1 receptor expressed in CHO cells assessed as PACAP38-induced calcium mobilization by FLIPR assay. The test is classed as functional, cell-based. The essentials:
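CHO cells stably expressing recombinant human PAC1, plated 24 h before assay, loaded with fluo-4 AM for 60 min at 37 °C in the dark, then rinsed into HBSS for 15 min at 37 °C. EC50 and efficacy came from nonlinear regression; 4-10 independent assays in duplicate.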
Target sequence in this assay (P41586 whole entry): as above

Test [5] has the same target. Nature of the test: Agonist activity at human recombinant PAC1 receptor expressed in CHO cells assessed as PACAP38-induced calcium mobilization by FLIPR assay relative to PACAP38. The test is classed as functional, cell-based. The essentials: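 CHO cells stably expressing recombinant human PAC1, plated 24 h before assay, loaded with fluo-4 AM for 60 min at 37 °C in the dark, then rinsed into HBSS for 15 min at 37 °C. Peptide was added 18 s into a 150 s read (ex 480/em 525 nm), at final concentrations of 1 × 10-12 to 1 × 10^-5 M. Response was normalised to 1 × 10^-5 M PACAP38 on each plate. EC50 and efficacy came from nonlinear regression; 4-10 independent assays in duplicate.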
Target sequence in this assay (P41586 21-468 limits assumed): as the sequence (P41586 21-468 limits assumed) above

Calls of active or inactive are those of the source. The calls are words filed in the database; no cut-off is given here. Where a SMILES comes first, the peptide text is derived from it. [ ]: non-standard residue; d: D form. 1Nal = N[C@@H](Cc1cccc2ccccc12)C(=O)O

As usually defined, the Emax is the maximal effect, on the per cent scale that the assay sets. One may read the IC50 as the concentration that gives 50% inhibition. A word on the EC50: it is the concentration needed to bring the measured effect to its halfway point. Take `CC[C@H](C)[C@H](NC(=O)CNC(=O)[C@H](CC(=O)O)NC(=O)[C@H](CO)NC(=O)[C@@H](N)Cc1cnc[nH]1)C(=O)N(C)[C@@H](Cc1ccccc1)C(=O)N[C@H](C(=O)N[C@@H](CC(=O)O)C(=O)N[C@@H](CO)C(=O)N[C@@H](Cc1ccc(O)cc1)C(=O)N[C@@H](CO)C(=O)N[C@@H](CCCNC(=N)N)C(=O)N[C@@H](Cc1ccc(O)cc1)C(=O)N[C@@H](CCCNC(=N)N)C(=O)N[C@@H](CCCCN)C(=O)N[C@@H](CCC(N)=O)C(=O)N[C@@H](CCSC)C(=O)N[C@@H](C)C(=O)N[C@H](C(=O)N[C@@H](CCCCN)C(=O)N[C@@H](CCCCN)C(=O)N[C@@H](Cc1ccc(O)cc1)C(=O)N[C@@H](CC(C)C)C(=O)N[C@@H](C)C(=O)N[C@@H](C)C(=O)N[C@H](C(=O)N[C@@H](CC(C)C)C(=O)NCC(=O)N[C@@H](CCCCN)C(=O)N[C@@H](CCCNC(=N)N)C(=O)N[C@@H](Cc1ccc(O)cc1)C(=O)N[C@@H](CCCCN)C(=O)N[C@@H](CCC(N)=O)C(=O)N[C@@H](CCCNC(=N)N)C(=O)N[C@H](C(=O)N[C@@H](CCCCN)C(=O)N[C@@H](CC(N)=O)C(=O)N[C@@H](CCCCN)C(N)=O)C(C)C)C(C)C)C(C)C)[C@@H](C)O`: in test [1], the Emax result was “inactive”. Besides, in test [2], the IC50 stood at 1280 nM. Besides, in test [3], the EC50 entry is reported as “Not Active”.

`CC[C@H](C)[C@H](NC(=O)CNC(=O)[C@H](CC(=O)O)NC(=O)[C@H](CO)NC(=O)[C@@H](N)Cc1cnc[nH]1)C(=O)N[C@@H](C)C(=O)N[C@H](C(=O)N[C@@H](CC(=O)O)C(=O)N[C@@H](CO)C(=O)N[C@@H](Cc1ccc(O)cc1)C(=O)N[C@@H](CO)C(=O)N[C@@H](CCCNC(=N)N)C(=O)N[C@@H](Cc1ccc(O)cc1)C(=O)N[C@@H](CCCNC(=N)N)C(=O)N[C@@H](CCCCN)C(=O)N[C@@H](CCC(N)=O)C(=O)N[C@@H](CCSC)C(=O)N[C@@H](C)C(=O)N[C@H](C(=O)N[C@@H](CCCCN)C(=O)N[C@@H](CCCCN)C(=O)N[C@@H](Cc1ccc(O)cc1)C(=O)N[C@@H](CC(C)C)C(=O)N[C@@H](C)C(=O)N[C@@H](C)C(=O)N[C@H](C(=O)N[C@@H](CC(C)C)C(=O)NCC(=O)N[C@@H](CCCCN)C(=O)N[C@@H](CCCNC(=N)N)C(=O)N[C@@H](Cc1ccc(O)cc1)C(=O)N[C@@H](CCCCN)C(=O)N[C@@H](CCC(N)=O)C(=O)N[C@@H](CCCNC(=N)N)C(=O)N[C@H](C(=O)N[C@@H](CCCCN)C(=O)N[C@@H](CC(N)=O)C(=O)N[C@@H](CCCCN)C(N)=O)C(C)C)C(C)C)C(C)C)[C@@H](C)O` (H-HSDGIATDSYSRYRKQMAVKKYLAAVLGKRYKQRVKNK-NH2): in test [4], the EC50 was 17.3 nM. Besides, in test [2], the IC50 worked out at 208 nM. Besides, the Emax in test [5] came out at 50.4%.

Turning to `CC[C@H](C)[C@H](NC(=O)[C@H](C)NC(=O)[C@H](CC(=O)O)NC(=O)[C@H](CO)NC(=O)[C@@H](N)Cc1cnc[nH]1)C(=O)N[C@@H](Cc1ccccc1)C(=O)N[C@H](C(=O)N[C@@H](CC(=O)O)C(=O)N[C@@H](CO)C(=O)N[C@@H](Cc1ccc(O)cc1)C(=O)N[C@@H](CO)C(=O)N[C@@H](CCCNC(=N)N)C(=O)N[C@@H](Cc1ccc(O)cc1)C(=O)N[C@@H](CCCNC(=N)N)C(=O)N[C@@H](CCCCN)C(=O)N[C@@H](CCC(N)=O)C(=O)N[C@@H](CCSC)C(=O)N[C@@H](C)C(=O)N[C@H](C(=O)N[C@@H](CCCCN)C(=O)N[C@@H](CCCCN)C(=O)N[C@@H](Cc1ccc(O)cc1)C(=O)N[C@@H](CC(C)C)C(=O)N[C@@H](C)C(=O)N[C@@H](C)C(=O)N[C@H](C(=O)N[C@@H](CC(C)C)C(N)=O)C(C)C)C(C)C)[C@@H](C)O`, the EC50 in test [4] is 20.8 nM. Moreover, the IC50 in test [2] came to 9.1 nM. Further, in test [5], the Emax stood at 105%.

Take `CC[C@H](C)[C@H](NC(=O)CNC(=O)[C@H](CC(=O)O)NC(=O)[C@H](C)NC(=O)[C@@H](N)Cc1cnc[nH]1)C(=O)N[C@@H](Cc1ccccc1)C(=O)N[C@H](C(=O)N[C@@H](CC(=O)O)C(=O)N[C@@H](CO)C(=O)N[C@@H](Cc1ccc(O)cc1)C(=O)N[C@@H](CO)C(=O)N[C@@H](CCCNC(=N)N)C(=O)N[C@@H](Cc1ccc(O)cc1)C(=O)N[C@@H](CCCNC(=N)N)C(=O)N[C@@H](CCCCN)C(=O)N[C@@H](CCC(N)=O)C(=O)N[C@@H](CCSC)C(=O)N[C@@H](C)C(=O)N[C@H](C(=O)N[C@@H](CCCCN)C(=O)N[C@@H](CCCCN)C(=O)N[C@@H](Cc1ccc(O)cc1)C(=O)N[C@@H](CC(C)C)C(=O)N[C@@H](C)C(=O)N[C@@H](C)C(=O)N[C@H](C(=O)N[C@@H](CC(C)C)C(N)=O)C(C)C)C(C)C)[C@@H](C)O`: the EC50 in test [4] stood at 6.8 nM. In addition, the IC50 in test [2] was 5.1 nM. For the same molecule, the Emax in test [5] came out at 98.1%.

Regarding `CC[C@H](C)[C@H](NC(=O)CNC(=O)[C@H](CC(=O)O)NC(=O)[C@H](C)NC(=O)[C@@H](N)Cc1cnc[nH]1)C(=O)N[C@@H](Cc1ccccc1)C(=O)N[C@H](C(=O)N[C@@H](CC(=O)O)C(=O)N[C@@H](CO)C(=O)N[C@@H](Cc1ccc(O)cc1)C(=O)N[C@@H](CO)C(=O)N[C@@H](CCCNC(=N)N)C(=O)N[C@@H](Cc1ccc(O)cc1)C(=O)N[C@@H](CCCNC(=N)N)C(=O)N[C@@H](CCCCN)C(=O)N[C@@H](CCC(N)=O)C(=O)N[C@@H](CCSC)C(=O)N[C@@H](C)C(=O)N[C@H](C(=O)N[C@@H](CCCCN)C(=O)N[C@@H](CCCCN)C(=O)N[C@@H](Cc1ccc(O)cc1)C(=O)N[C@@H](CC(C)C)C(=O)N[C@@H](C)C(=O)N[C@@H](C)C(=O)N[C@H](C(=O)N[C@@H](CC(C)C)C(=O)NCC(=O)N[C@@H](CCCCN)C(=O)N[C@@H](CCCNC(=N)N)C(=O)N[C@@H](Cc1ccc(O)cc1)C(=O)N[C@@H](CCCCN)C(=O)N[C@@H](CCC(N)=O)C(=O)N[C@@H](CCCNC(=N)N)C(=O)N[C@H](C(=O)N[C@@H](CCCCN)C(=O)N[C@@H](CC(N)=O)C(=O)N[C@@H](CCCCN)C(N)=O)C(C)C)C(C)C)C(C)C)[C@@H](C)O` (H-HADGIFTDSYSRYRKQMAVKKYLAAVLGKRYKQRVKNK-NH2), the EC50 in test [4] is 5.1 nM. Besides, in test [2], the IC50 was found to be 7.9 nM. Further, the Emax in test [5] turned out to be 105%.

In the case of `CC[C@H](C)[C@H](NC(=O)CNC(=O)[C@H](CC(=O)O)NC(=O)[C@H](CO)NC(=O)[C@@H](N)Cc1cnc[nH]1)C(=O)N[C@@H](Cc1cccc2ccccc12)C(=O)N[C@H](C(=O)N[C@@H](CC(=O)O)C(=O)N[C@@H](CO)C(=O)N[C@@H](Cc1ccc(O)cc1)C(=O)N[C@@H](CO)C(=O)N[C@@H](CCCNC(=N)N)C(=O)N[C@@H](Cc1ccc(O)cc1)C(=O)N[C@@H](CCCNC(=N)N)C(=O)N[C@@H](CCCCN)C(=O)N[C@@H](CCC(N)=O)C(=O)N[C@@H](CCSC)C(=O)N[C@@H](C)C(=O)N[C@H](C(=O)N[C@@H](CCCCN)C(=O)N[C@@H](CCCCN)C(=O)N[C@@H](Cc1ccc(O)cc1)C(=O)N[C@@H](CC(C)C)C(=O)N[C@@H](C)C(=O)N[C@@H](C)C(=O)N[C@H](C(=O)N[C@@H](CC(C)C)C(=O)NCC(=O)N[C@@H](CCCCN)C(=O)N[C@@H](CCCNC(=N)N)C(=O)N[C@@H](Cc1ccc(O)cc1)C(=O)N[C@@H](CCCCN)C(=O)N[C@@H](CCC(N)=O)C(=O)N[C@@H](CCCNC(=N)N)C(=O)N[C@H](C(=O)N[C@@H](CCCCN)C(=O)N[C@@H](CC(N)=O)C(=O)N[C@@H](CCCCN)C(N)=O)C(C)C)C(C)C)C(C)C)[C@@H](C)O` (H-HSDGI[1Nal]TDSYSRYRKQMAVKKYLAAVLGKRYKQRVKNK-NH2), the EC50 in test [4] is 1.4 nM. The IC50 in test [2] was found to be 5 nM. Further, the Emax in test [5] worked out at 106%.
